Columns and labels:
Type in all cases: functional
Staphylococcus aureus [1] = test: Antibacterial activity against vancomycin-resistant Staphylococcus aureus isolate 510 after 24 hrs by modified broth macrodilution method; conditions: isolate 510, 24 h
Outline: (§1)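 MIC read after 24 h incubation by modified broth macrodilution, validated per CLSI recommendations, against recent clinical MRSA isolates (hospital- and community-acquired, hVISA, VISA, VRSA). Daptomycin tests ran in Mueller-Hinton broth with added calcium.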

Staphylococcus aureus [2] = test: Antibacterial activity against hospital-acquired methicillin-resistant Staphylococcus aureus isolate 1808 after 24 hrs by modified broth macrodilution method; conditions: isolate 1808, 24 h; outline: as §1
Staphylococcus aureus [3] = test: Antibacterial activity against vancomycin-intermediate Staphylococcus aureus isolate 1984 after 24 hrs by modified broth macrodilution method; conditions: isolate 1984, 24 h; outline: as §1
Staphylococcus aureus [4] = test: Antibacterial activity against vancomycin-intermediate Staphylococcus aureus isolate 1016 after 24 hrs by modified broth macrodilution method; conditions: isolate 1016, 24 h; outline: as §1
Staphylococcus aureus [5] = test: Antibacterial activity against vancomycin-resistant Staphylococcus aureus after 24 hrs by modified broth macrodilution method; outline: as §1
Staphylococcus aureus [6] = test: Antibacterial activity against hospital-acquired methicillin-resistant Staphylococcus aureus isolate 1851 after 24 hrs by modified broth macrodilution method; conditions: isolate 1851, 24 h; outline: as §1
Staphylococcus aureus [7] = test: Antibacterial activity against hospital-acquired methicillin-resistant Staphylococcus aureus isolate 1766 after 24 hrs by modified broth macrodilution method; conditions: isolate 1766, 24 h; outline: as §1
Staphylococcus aureus [8] = test: Antibacterial activity against vancomycin-resistant Staphylococcus aureus isolate 1263 after 24 hrs by modified broth macrodilution method; conditions: isolate 1263, 24 h; outline: as §1
Staphylococcus aureus [9] = test: Antibacterial activity against vancomycin-intermediate Staphylococcus aureus isolate 1012 after 24 hrs by modified broth macrodilution method; conditions: isolate 1012, 24 h; outline: as §1
Staphylococcus aureus [10] = test: Antibacterial activity against vancomycin-intermediate Staphylococcus aureus isolate 1017 after 24 hrs by modified broth macrodilution method; conditions: isolate 1017, 24 h; outline: as §1
Staphylococcus aureus [11] = test: Antibacterial activity against vancomycin-intermediate Staphylococcus aureus isolate 555 after 24 hrs by modified broth macrodilution method; conditions: isolate 555, 24 h; outline: as §1
Staphylococcus aureus [12] = test: Antibacterial activity against vancomycin-hetero-intermediate Staphylococcus aureus isolate 873 after 24 hrs by modified broth macrodilution method; conditions: isolate 873, 24 h; outline: as §1
Staphylococcus aureus [13] = test: Antibacterial activity against vancomycin-intermediate Staphylococcus aureus isolate 1006 after 24 hrs by modified broth macrodilution method; conditions: isolate 1006, 24 h; outline: as §1
Staphylococcus aureus [14] = test: Antibacterial activity against community-acquired methicillin-resistant panton-valentine leukocidin-positive Staphylococcus aureus isolate 950 after 24 hrs by modified broth macrodilution method; conditions: isolate 950, 24 h; outline: as §1
Staphylococcus aureus [15] = test: Antibacterial activity against community-acquired methicillin-resistant panton-valentine leukocidin-positive Staphylococcus aureus isolate 1468 after 24 hrs by modified broth macrodilution method; conditions: isolate 1468, 24 h; outline: as §1
Staphylococcus aureus [16] = test: Antibacterial activity against community-acquired methicillin-resistant panton-valentine leukocidin-positive Staphylococcus aureus isolate 1469 after 24 hrs by modified broth macrodilution method; conditions: isolate 1469, 24 h; outline: as §1
Staphylococcus aureus [17] = test: Antibacterial activity against vancomycin-intermediate Staphylococcus aureus isolate 1008 after 24 hrs by modified broth macrodilution method; conditions: isolate 1008, 24 h; outline: as §1
Staphylococcus aureus [18] = test: Antibacterial activity against vancomycin-intermediate Staphylococcus aureus isolate 1005 after 24 hrs by modified broth macrodilution method; conditions: isolate 1005, 24 h; outline: as §1
Staphylococcus aureus [19] = test: Antibacterial activity against community-acquired methicillin-resistant panton-valentine leukocidin-positive Staphylococcus aureus isolate 1471 after 24 hrs by modified broth macrodilution method; conditions: isolate 1471, 24 h; outline: as §1
Staphylococcus aureus [20] = test: Antibacterial activity against vancomycin-intermediate Staphylococcus aureus isolate 1004 after 24 hrs by modified broth macrodilution method; conditions: isolate 1004, 24 h; outline: as §1
Staphylococcus aureus [21] = test: Antibacterial activity against vancomycin-resistant Staphylococcus aureus isolate 509 after 24 hrs by modified broth macrodilution method; conditions: isolate 509, 24 h; outline: as §1
Staphylococcus aureus [22] = test: Antibacterial activity against vancomycin-resistant Staphylococcus aureus isolate 1264 after 24 hrs by modified broth macrodilution method; conditions: isolate 1264, 24 h; outline: as §1
Staphylococcus aureus [23] = test: Antibacterial activity against community-acquired methicillin-resistant panton-valentine leukocidin-positive Staphylococcus aureus isolate 693 after 24 hrs by modified broth macrodilution method; conditions: isolate 693, 24 h; outline: as §1
Staphylococcus aureus [24] = test: Antibacterial activity against community-acquired methicillin-resistant panton-valentine leukocidin-positive Staphylococcus aureus isolate 813 after 24 hrs by modified broth macrodilution method; conditions: isolate 813, 24 h; outline: as §1
Staphylococcus aureus [25] = test: Antibacterial activity against vancomycin-intermediate Staphylococcus aureus isolate 1009 after 24 hrs by modified broth macrodilution method; conditions: isolate 1009, 24 h; outline: as §1
Staphylococcus aureus [26] = test: Antibacterial activity against vancomycin-intermediate Staphylococcus aureus isolate 1014 after 24 hrs by modified broth macrodilution method; conditions: isolate 1014, 24 h; outline: as §1
Staphylococcus aureus [27] = test: Antibacterial activity against community-acquired methicillin-resistant panton-valentine leukocidin-negative Staphylococcus aureus isolate 1470 after 24 hrs by modified broth macrodilution method; conditions: isolate 1470, 24 h; outline: as §1
Staphylococcus aureus [28] = test: Antibacterial activity against vancomycin-resistant Staphylococcus aureus isolate 557 after 24 hrs by modified broth macrodilution method; conditions: isolate 557, 24 h; outline: as §1
Staphylococcus aureus [29] = test: Antibacterial activity against hospital-acquired methicillin-resistant Staphylococcus aureus isolate 1743 after 24 hrs by modified broth macrodilution method; conditions: isolate 1743, 24 h; outline: as §1
Staphylococcus aureus [30] = test: Antibacterial activity against hospital-acquired methicillin-resistant Staphylococcus aureus isolate 1806 after 24 hrs by modified broth macrodilution method; conditions: isolate 1806, 24 h; outline: as §1
Staphylococcus aureus [31] = test: Antibacterial activity against hospital-acquired methicillin-resistant Staphylococcus aureus isolate 1776 after 24 hrs by modified broth macrodilution method; conditions: isolate 1776, 24 h; outline: as §1
Staphylococcus aureus [32] = test: Antibacterial activity against community-acquired methicillin-resistant panton-valentine leukocidin-positive Staphylococcus aureus isolate 1472 after 24 hrs by modified broth macrodilution method; conditions: isolate 1472, 24 h; outline: as §1
Staphylococcus aureus [33] = test: Antibacterial activity against vancomycin-hetero-intermediate Staphylococcus aureus isolate 618 after 24 hrs by modified broth macrodilution method; conditions: isolate 618, 24 h; outline: as §1
Staphylococcus aureus [34] = test: Antibacterial activity against vancomycin-intermediate Staphylococcus aureus isolate 511 after 24 hrs by modified broth macrodilution method; conditions: isolate 511, 24 h; outline: as §1
Staphylococcus aureus [35] = test: Antibacterial activity against vancomycin-hetero-intermediate Staphylococcus aureus after 24 hrs by modified broth macrodilution method; outline: as §1
Staphylococcus aureus [36] = test: Antibacterial activity against vancomycin-intermediate Staphylococcus aureus isolate 1013 after 24 hrs by modified broth macrodilution method; conditions: isolate 1013, 24 h; outline: as §1
Staphylococcus aureus [37] = test: Antibacterial activity against vancomycin-intermediate Staphylococcus aureus isolate 1287 after 24 hrs by modified broth macrodilution method; conditions: isolate 1287, 24 h; outline: as §1
Staphylococcus aureus [38] = test: Antibacterial activity against community-acquired methicillin-resistant panton-valentine leukocidin-positive Staphylococcus aureus isolate 815 after 24 hrs by modified broth macrodilution method; conditions: isolate 815, 24 h; outline: as §1
Staphylococcus aureus [39] = test: Antibacterial activity against community-acquired methicillin-resistant panton-valentine leukocidin-positive Staphylococcus aureus isolate 593 after 24 hrs by modified broth macrodilution method; conditions: isolate 593, 24 h; outline: as §1
Staphylococcus aureus [40] = test: Antibacterial activity against vancomycin-intermediate Staphylococcus aureus isolate 770 after 24 hrs by modified broth macrodilution method; conditions: isolate 770, 24 h; outline: as §1
Staphylococcus aureus [41] = test: Antibacterial activity against hospital-acquired methicillin-resistant Staphylococcus aureus isolate 1867 after 24 hrs by modified broth macrodilution method; conditions: isolate 1867, 24 h; outline: as §1
Staphylococcus aureus [42] = test: Antibacterial activity against vancomycin-intermediate Staphylococcus aureus isolate 1011 after 24 hrs by modified broth macrodilution method; conditions: isolate 1011, 24 h; outline: as §1
Staphylococcus aureus [43] = test: Antibacterial activity against vancomycin-intermediate Staphylococcus aureus after 24 hrs by modified broth macrodilution method; outline: as §1
Staphylococcus aureus [44] = test: Antibacterial activity against hospital-acquired methicillin-resistant Staphylococcus aureus isolate 1751 after 24 hrs by modified broth macrodilution method; conditions: isolate 1751, 24 h; outline: as §1
Staphylococcus aureus [45] = test: Antibacterial activity against vancomycin-intermediate Staphylococcus aureus isolate 1010 after 24 hrs by modified broth macrodilution method; conditions: isolate 1010, 24 h; outline: as §1
Staphylococcus aureus [46] = test: Antibacterial activity against hospital-acquired methicillin-resistant Staphylococcus aureus isolate 1838 after 24 hrs by modified broth macrodilution method; conditions: isolate 1838, 24 h; outline: as §1
Staphylococcus aureus [47] = test: Antibacterial activity against vancomycin-susceptible Staphylococcus aureus after 24 hrs by modified broth macrodilution method
Outline: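 MICs determined in recent clinical MRSA isolates by a modified broth macrodilution method per CLSI recommendations, with 24 h incubation. Daptomycin tests used Mueller-Hinton broth supplemented with calcium. Value is the lowest inhibitory drug concentration.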

Staphylococcus aureus [48] = test: Antibacterial activity against vancomycin-intermediate Staphylococcus aureus isolate 1015 after 24 hrs by modified broth macrodilution method; conditions: isolate 1015, 24 h; outline: as §1
Staphylococcus aureus [49] = test: Antibacterial activity against vancomycin-intermediate Staphylococcus aureus isolate 1007 after 24 hrs by modified broth macrodilution method; conditions: isolate 1007, 24 h; outline: as §1
Staphylococcus aureus [50] = test: Antibacterial activity against methicillin-resistant Staphylococcus aureus isolate 2003 after 24 hrs by modified broth macrodilution method; conditions: isolate 2003, 24 h; outline: as §1
Staphylococcus aureus [51] = test: Antibacterial activity against vancomycin-intermediate Staphylococcus aureus isolate 1003 after 24 hrs by modified broth macrodilution method; conditions: isolate 1003, 24 h; outline: as §1

Measured: MIC

Nc1nc(/C(=N/O)C(=O)N[C@@H]2C(=O)N3C(C(=O)O)=C(/C=C4\CCN([C@@H]5CCNC5)C4=O)CS[C@H]23)ns1 [CEFTOBIPROLE]
1 µg/mL: Staphylococcus aureus [1] | Staphylococcus aureus [2] | Staphylococcus aureus [6] | Staphylococcus aureus [11] | Staphylococcus aureus [14] | Staphylococcus aureus [15] | Staphylococcus aureus [16] | Staphylococcus aureus [18] | Staphylococcus aureus [19] | Staphylococcus aureus [20] | Staphylococcus aureus [23] | Staphylococcus aureus [24] | Staphylococcus aureus [28] | Staphylococcus aureus [30] | Staphylococcus aureus [32] | Staphylococcus aureus [39] | Staphylococcus aureus [44] | Staphylococcus aureus [48] | Staphylococcus aureus [49]
0.5 µg/mL: Staphylococcus aureus [5] | Staphylococcus aureus [22] | Staphylococcus aureus [37] | Staphylococcus aureus [38] | Staphylococcus aureus [43] | Staphylococcus aureus [47]
4 µg/mL: Staphylococcus aureus [4] | Staphylococcus aureus [9] | Staphylococcus aureus [42]
2 µg/mL: all other assays above

CC(=O)NC[C@H]1CN(c2ccc(N3CCOCC3)c(F)c2)C(=O)O1 [LINEZOLID]
1 µg/mL: Staphylococcus aureus [4] | Staphylococcus aureus [13] | Staphylococcus aureus [43]

CCCCCCCCCC(=O)N[C@@H](Cc1c[nH]c2ccccc12)C(=O)N[C@H](CC(N)=O)C(=O)N[C@@H](CC(=O)O)C(=O)N[C@@H]1C(=O)NCC(=O)N[C@@H](CCCN)C(=O)N[C@@H](CC(=O)O)C(=O)N[C@H](C)C(=O)N[C@@H](CC(=O)O)C(=O)NCC(=O)N[C@H](CO)C(=O)N[C@@H]([C@H](C)CC(=O)O)C(=O)N[C@@H](CC(=O)c2ccccc2N)C(=O)O[C@@H]1C
4 µg/mL: Staphylococcus aureus [11]
0.25 µg/mL: Staphylococcus aureus [5] | Staphylococcus aureus [14] | Staphylococcus aureus [22] | Staphylococcus aureus [28] | Staphylococcus aureus [29] | Staphylococcus aureus [47]
1 µg/mL: Staphylococcus aureus [7] | Staphylococcus aureus [9] | Staphylococcus aureus [10] | Staphylococcus aureus [15] | Staphylococcus aureus [18] | Staphylococcus aureus [33] | Staphylococcus aureus [34] | Staphylococcus aureus [42] | Staphylococcus aureus [45] | Staphylococcus aureus [48]
2 µg/mL: Staphylococcus aureus [3] | Staphylococcus aureus [4] | Staphylococcus aureus [13] | Staphylococcus aureus [17] | Staphylococcus aureus [25] | Staphylococcus aureus [26] | Staphylococcus aureus [36] | Staphylococcus aureus [37] | Staphylococcus aureus [49] | Staphylococcus aureus [51]
0.5 µg/mL: all other assays above

Reference: ChEMBL document CHEMBL1255424, “Antistaphylococcal activity of ACHN-490 tested alone and in combination with other agents by time-kill assay” (2010)
